Data on 31 compounds can be found in ChEMBL document CHEMBL1121372, “Synthesis and antihypertensive activity of 5-amino-2-pyridinecarboxylic acid derivatives” (1980).

Active and inactive are the calls of the source. No cut-off for these calls is given here. A value given as a limit tells only on which side of the number the result lay.

Experiment [1] concerns Rattus norvegicus. Briefly: Antihypertensive effect in spontaneously hypertensive rat (SHR), expressed as fall in blood pressure (BP) at 50 mg/kg dose given orally. It is filed as functional. The note with it: route oral. In outline:
(§1)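 Male SHR, about 16 weeks old, with systolic pressure above 150 mmHg, held in restraint cages. Tail-cuff occlusion was raised to 250 mmHg and then lowered, after 1 h acclimation and at least 3 baseline readings. Dosing was by daily gavage in 3% cornstarch/5% PEG-400/Tween 80 for 2 or 4 days, with 4–6 rats per drug. Readings at 1, 2, 3 and 24 h; peak fall reported.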

In experiment [2] the test system is Canis familiaris. Briefly: Antihypertensive activity in unanesthetized renal hypertensive dogs measured as mean Blood Pressure at 60 mg per kg dose after peroral administration on day 3. It counts as functional, Canis lupus familiaris. The conditions noted are these: route oral. In a few lines:
(§2)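 Renal hypertensive dogs, unanesthetized. Drug given orally once daily as solid in gelatin capsule. Blood pressure and heart rate read at 1.5, 3, 6 and 24 h after each dose. Value is the maximum change over the daily monitored session, mean ± SE. MBP in mm Hg, HR in beats/min, p < 0.05 flagged.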

For experiment [3], the system named is Canis familiaris. Briefly: Antihypertensive activity in unanesthetized renal hypertensive dogs measured as mean Blood Pressure at 60 mg per kg dose after peroral administration on day 2. It counts as functional, Canis lupus familiaris. The note with it: route oral. In outline:
as §2

Experiment [4] deals with Canis familiaris. Put plainly: Antihypertensive activity in unanesthetized renal hypertensive dogs measured as Heart Rate (HR) (beats/min) at 60 mg per kg dose after peroral administration on day 2. It is filed as functional, Canis lupus familiaris. The conditions noted are these: route oral. In outline:
as §2

Experiment [5] relates to Canis familiaris. Briefly: Antihypertensive activity in unanesthetized renal hypertensive dogs measured as Heart Rate (HR) (beats/min) at 60 mg per kg dose after peroral administration on day 3. The conditions noted are these: route oral. It is filed as functional, Canis lupus familiaris. In a few lines:
as §2

Experiment [6] relates to Canis familiaris. Briefly: Antihypertensive activity in unanesthetized renal hypertensive dogs measured as mean Blood Pressure at 60 mg per kg dose after peroral administration on day1. It counts as functional, Canis lupus familiaris. The conditions noted are these: route oral. In a few lines: as §2
In experiment [7] the test system is Canis familiaris. Put plainly: Antihypertensive activity in unanesthetized renal hypertensive dogs measured as Heart Rate (HR) (beats/min) at 60 mg per kg dose after peroral administration on day1. It counts as functional, Canis lupus familiaris. The note with it: route oral. In outline: as §2
Experiment [8] has as its system Rattus norvegicus. Put plainly: The compound was tested for antihypertensive effect in spontaneously hypertensive rat (SHR), expressed as fall in blood pressure (BP) at 100 mg/kg dose given orally. It is filed as functional. The conditions noted are these: route oral. In outline: as §1
For experiment [9], the system named is Rattus norvegicus. Briefly: The compound was tested for antihypertensive effect in spontaneously hypertensive rat (SHR), expressed as fall in blood pressure (BP) at 50 mg/kg dose given orally; Inactive. Set-up: dose 50 mg/kg. It counts as functional, organism-based. In outline:
as §1

The test system of experiment [10] is Rattus norvegicus. Briefly: The compound was tested for antihypertensive effect in spontaneously hypertensive rat (SHR), expressed as fall in blood pressure (BP) at 100 mg/kg dose given orally; Inactive. It counts as functional, organism-based. Details: dose 100 mg/kg. In a few lines:
as §1

The subject of experiment [11] is Canis familiaris. Briefly: Antihypertensive activity in unanesthetized renal hypertensive dogs measured as Heart Rate (HR) (beats/min) at 100 mg per kg dose after peroral administration on day 2 (p<0.05). It counts as functional, Canis lupus familiaris. The note with it: route oral. In outline: (§3)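 Renal hypertensive dogs, unanesthetized. Test compound given orally once daily as a solid in a gelatin capsule. Blood pressure was taken at 1.5, 3, 6 and 24 h after each daily dose. Activity is the maximum change in mean blood pressure or heart rate over each daily session. Values are mean ± SE, with significance marked at p < 0.05.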

For experiment [12], the system named is Rattus norvegicus. Briefly: The compound was tested for antihypertensive effect in spontaneously hypertensive rat (SHR), expressed as fall in blood pressure (BP) at 25 mg/kg dose given orally. It counts as functional. The conditions noted are these: route oral. In a few lines: as §1
The test system of experiment [13] is Canis familiaris. Briefly: Antihypertensive activity in unanesthetized renal hypertensive dogs measured as Heart Rate (HR) (beats/min) at 100 mg per kg dose after peroral administration on day1. It counts as functional, Canis lupus familiaris. The conditions noted are these: route oral. In a few lines:
as §3

Experiment [14] relates to Canis familiaris. Put plainly: Antihypertensive activity in unanesthetized renal hypertensive dogs measured as mean Blood Pressure at 100 mg per kg dose after peroral administration on day1. It is filed as functional, Canis lupus familiaris. Set-up: unit not given beside the values. The note with it: route oral. In outline:
as §3

Experiment [15] concerns Canis familiaris. Briefly: Antihypertensive activity in unanesthetized renal hypertensive dogs measured as mean Blood Pressure at 100 mg per kg dose after peroral administration on day 3 (p<0.05). It is filed as functional, Canis lupus familiaris. The note with it: route oral. In a few lines:
as §3

The test system of experiment [16] is Canis familiaris. Put plainly: Antihypertensive activity in unanesthetized renal hypertensive dogs measured as mean Blood Pressure at 100 mg per kg dose after peroral administration on day 2 (p<0.05). It counts as functional, Canis lupus familiaris. The note with it: route oral. In a few lines:
as §3

In experiment [17] the test system is Canis familiaris. Put plainly: Antihypertensive activity in unanesthetized renal hypertensive dogs measured as Heart Rate (HR) (beats/min) at 100 mg per kg dose after peroral administration on day 3. The conditions noted are these: route oral. It is filed as functional, Canis lupus familiaris. In outline: as §3
Experiment [18] concerns Canis familiaris. Put plainly: Antihypertensive activity in unanesthetized renal hypertensive dogs measured as Heart Rate (HR) (beats/min) at 100 mg per kg dose after peroral administration on day 4. It counts as functional, Canis lupus familiaris. The note with it: route oral. In a few lines:
as §3

Experiment [19] has as its system Canis familiaris. Put plainly: Antihypertensive activity in unanesthetized renal hypertensive dogs measured as mean Blood Pressure at 100 mg per kg dose after peroral administration on day 4 ((p<0.05). It is filed as functional, Canis lupus familiaris. The conditions noted are these: route oral. In a few lines: as §3
For experiment [20], the system named is Canis familiaris. Briefly: Antihypertensive activity in unanesthetized renal hypertensive dogs measured as HeartHeart Rate (HR) (beats/min) at 100 mg per kg dose after peroral administration on day 4 ((p<0.05). It counts as functional, Canis lupus familiaris, Heart. The conditions noted are these: route oral. In outline: as §3
Experiment [21] has as its system Canis familiaris. Briefly: Antihypertensive activity in unanesthetized renal hypertensive dogs measured as mean Blood Pressure at 100 mg per kg dose after peroral administration on day 4 (p<0.05). It is filed as functional, Canis lupus familiaris. The note with it: route oral. In a few lines: as §3
Experiment [22] concerns Canis familiaris. Put plainly: Antihypertensive activity in unanesthetized renal hypertensive dogs measured as mean Blood Pressure at 100 mg per kg dose after peroral administration on day 2. The note with it: route oral. It is filed as functional, Canis lupus familiaris. In outline:
as §3

The test system of experiment [23] is Canis familiaris. Put plainly: Antihypertensive activity in unanesthetized renal hypertensive dogs measured as Heart Rate (HR) (beats/min) at 100 mg per kg dose after peroral administration on day 2. It is filed as functional, Canis lupus familiaris. The note with it: route oral. In a few lines:
as §3

With `OCc1ccc(NCc2ccc(F)cc2)cn1`, the BP with Rattus norvegicus [1] is listed as >80 mmHg.
For `CCCCc1ccc(C(=O)O)nc1` [FUSARIC ACID], the MBP is recorded as -30 in the experiment with Canis familiaris [2], -45 with Canis familiaris [3] and -50 in the experiment on Canis familiaris [6]. Also, the HR in the experiment on Canis familiaris [4] worked out at 35; in the experiment with Canis familiaris [5] it was 33; in the experiment on Canis familiaris [7], 32. Besides, in the experiment on Rattus norvegicus [8], the BP was >60 mmHg.
Regarding `O=C(Nc1ccc(C(=O)O)nc1)c1ccccc1`, in the experiment on Rattus norvegicus [8], the BP is on record as >20 mmHg.
In the case of `CCNC(=O)c1ccc(NCc2ccc(F)cc2)cn1`, the BP result in the experiment on Rattus norvegicus [9] was “inactive”.
As for `CN(Cc1cccc(Br)c1)c1ccc(C(=O)O)nc1`, in the experiment with Rattus norvegicus [1], the BP is recorded as >40 mmHg.
On to `O=C(O)c1ccc(NCCCc2ccccc2)cn1`, for which the BP with Rattus norvegicus [8] is >40 mmHg.
Regarding `NC(=O)c1ccc(CNc2ccc(C(=O)O)nc2)cc1`, in the experiment with Rattus norvegicus [1], the BP is <20 mmHg.
Take `OCc1ccc(NCc2cccc(Cl)c2)cn1`: the BP in the experiment on Rattus norvegicus [1] is > 40 mmHg.
Same read-out and setting: the figure for `O=C(O)c1ccc(NCc2ccc(F)cc2)c[n+]1[O-]` is >20 mmHg.
Same read-out and setting: as for `Cc1nc(C(=O)O)ccc1NCc1cccc(Cl)c1`, the figure is >20 mmHg.
`CCOC(=O)Nc1ccc(C(=O)OC)nc1`: the BP entry in the experiment with Rattus norvegicus [10] was “inactive”.
Regarding `O=C(O)c1ccc(NCc2ccc(F)cc2)cn1`, the results for the HR in the experiment on Canis familiaris [11], with Canis familiaris [17] and with Canis familiaris [18] were 60, 52 and 41, respectively. The BP in the experiment with Rattus norvegicus [12] is >60 mmHg; in the experiment on Rattus norvegicus [1], > 60 mmHg. In the experiment with Canis familiaris [13], this compound showed a Maximum change in heart rate of 37. Also, the MBP in the experiment on Canis familiaris [14] was -69; in the experiment with Canis familiaris [15], -49; in the experiment with Canis familiaris [16] it was -41; in the experiment on Canis familiaris [19] it was -48.
As for `O=Cc1ccc(NCc2ccc(F)cc2)cn1`, in the experiment with Rattus norvegicus [1], the BP was >80 mmHg.
As for `O=C(O)c1ccc(NCc2cccc(Oc3ccccc3)c2)cn1`, the BP with Rattus norvegicus [1] is given as >20 mmHg.
Take `CN(Cc1cccc(Cl)c1)c1ccc(CO)nc1`: the BP in the experiment with Rattus norvegicus [1] is on record as >40 mmHg.
As for `O=Cc1ccc(NCc2cccc(Cl)c2)cn1`, the BP in the experiment with Rattus norvegicus [1] is >20 mmHg.
Still for that read-out and setting: the figure for `Fc1ccc(CNc2ccc(C3N=NN=N3)nc2)cc1` is >60 mmHg.
As to `CC(Nc1ccc(C(=O)O)nc1)c1ccccc1` (configuration not stated), the BP in the experiment on Rattus norvegicus [1] is >80 mmHg.
Regarding `O=C(O)c1ccc(NCc2ccc(C(F)(F)F)cc2)cn1`, the BP in the experiment with Rattus norvegicus [1] is recorded as >40 mmHg.
Still for that read-out and setting: the figure for `COc1cc(CNc2ccc(C(=O)O)nc2)cc(OC)c1OC` is <20 mmHg.
As for `O=C(O)c1ccc(NCc2cc(Cl)cc(Cl)c2)cn1`, the BP in the experiment with Rattus norvegicus [1] was >60 mmHg.
For `CCCCS(=O)(=O)Nc1ccc(C(=O)O)nc1`, in the experiment with Rattus norvegicus [10], the BP entry was “inactive”.
In the case of `O=C(O)c1ccc(NCc2cccc(F)c2)cn1`, the HR is 44 in the experiment with Canis familiaris [20], 51 with Canis familiaris [17] and 78 in the experiment with Canis familiaris [23]. Besides, the MBP with Canis familiaris [21] was -51; with Canis familiaris [14], -30; with Canis familiaris [22] it was -46; with Canis familiaris [15], -56. Moreover, the “Maximum change in heart rate” value with Canis familiaris [13] is listed as 35. The BP with Rattus norvegicus [1] is >60 mmHg.
For `N#Cc1ccc(NCc2ccc(F)cc2)cn1`, in the experiment with Rattus norvegicus [9], the BP result is “inactive”.
For the compound `Cc1cccc(CNc2ccc(C(=O)O)nc2)c1`, the BP in the experiment with Rattus norvegicus [1] is reported as >20 mmHg.
As to `O=C(O)c1ccc(NS(=O)(=O)c2ccc(Cl)cc2)cn1`, the BP result in the experiment with Rattus norvegicus [10] was “inactive”.
As for `CN(Cc1cccc(Oc2ccccc2)c1)c1ccc(C(=O)O)nc1`, the BP with Rattus norvegicus [1] is >20 mmHg.
For `CN(C)C(=O)c1ccc(NCc2ccc(F)cc2)cn1`, the HR in the experiment with Canis familiaris [11] turned out to be 112. Also, the “Maximum change in heart rate” value in the experiment on Canis familiaris [13] came out at 20. For the same compound, in the experiment on Rattus norvegicus [1], the BP is recorded as >60 mmHg. For the same compound, the MBP with Canis familiaris [16] was -67.
For the compound `CN(Cc1cccc(F)c1)c1ccc(C(=O)O)nc1`, the BP with Rattus norvegicus [1] is reported as >20 mmHg.
For `CN(Cc1cccc(Cl)c1)c1ccc(C(N)=O)nc1`, the BP with Rattus norvegicus [12] is given as <20 mmHg.
As to `O=C(O)c1ccc(NCc2ccc(Cl)cc2)cn1`, the BP in the experiment on Rattus norvegicus [8] is listed as >40 mmHg.
